Laboratory results reported in ChEMBL document CHEMBL1148234, “Tricyclic pyridones as functionally selective human GABAA alpha 2/3 receptor-ion channel ligands” (Bioorg Med Chem Lett, 2004).

Key:
[1] = molecular target: T1, Gamma-aminobutyric acid receptor subunit alpha-3 (Homo sapiens) (UniProt P34903); assay: Efficacy at Gamma-aminobutyric acid A receptor, alpha 3-ion channel relative to chlorodiazepoxide.
T1 sequence (whole entry): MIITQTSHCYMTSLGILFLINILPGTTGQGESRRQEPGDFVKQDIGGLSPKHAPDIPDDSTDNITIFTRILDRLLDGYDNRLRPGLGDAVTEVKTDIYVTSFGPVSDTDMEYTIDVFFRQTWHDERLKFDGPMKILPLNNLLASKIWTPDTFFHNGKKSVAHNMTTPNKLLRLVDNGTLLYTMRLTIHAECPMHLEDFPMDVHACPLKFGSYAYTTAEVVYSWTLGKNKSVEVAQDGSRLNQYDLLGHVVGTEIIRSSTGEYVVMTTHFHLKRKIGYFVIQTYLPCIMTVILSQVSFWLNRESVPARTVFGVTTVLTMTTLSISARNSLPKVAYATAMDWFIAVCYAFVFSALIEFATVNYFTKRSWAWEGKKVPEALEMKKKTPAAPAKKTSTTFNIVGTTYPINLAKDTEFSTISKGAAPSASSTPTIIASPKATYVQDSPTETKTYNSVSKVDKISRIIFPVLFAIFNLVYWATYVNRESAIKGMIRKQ
Procedure, shortened: (§1)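 Human recombinant GABAA receptors, α1 or α3 with β3γ2, stably expressed in L(tk⁻) cells. Chloride ion flux modulated by test compound at approximately 1000×Ki, in the presence of GABA at an EC20-equivalent concentration. Efficacy expressed relative to full agonist chlordiazepoxide (=1.0), from at least seven independent experiments; some compounds measured instead by whole-cell patch-clamp current at GABA EC20.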

[2] = molecular target: T2, GABA-A receptor; alpha-1/beta-3/gamma-2 (Homo sapiens, UniProt P14867+P18507+P28472); assay: Binding affinity at human recombinant gamma-aminobutyric-acid A receptor alpha-1-beta-3-gamma-2 expressed in L(tk) cells by [3H]Ro-151788 displacement.; assay type: cell-based
T2 sequence (P14867 whole entry): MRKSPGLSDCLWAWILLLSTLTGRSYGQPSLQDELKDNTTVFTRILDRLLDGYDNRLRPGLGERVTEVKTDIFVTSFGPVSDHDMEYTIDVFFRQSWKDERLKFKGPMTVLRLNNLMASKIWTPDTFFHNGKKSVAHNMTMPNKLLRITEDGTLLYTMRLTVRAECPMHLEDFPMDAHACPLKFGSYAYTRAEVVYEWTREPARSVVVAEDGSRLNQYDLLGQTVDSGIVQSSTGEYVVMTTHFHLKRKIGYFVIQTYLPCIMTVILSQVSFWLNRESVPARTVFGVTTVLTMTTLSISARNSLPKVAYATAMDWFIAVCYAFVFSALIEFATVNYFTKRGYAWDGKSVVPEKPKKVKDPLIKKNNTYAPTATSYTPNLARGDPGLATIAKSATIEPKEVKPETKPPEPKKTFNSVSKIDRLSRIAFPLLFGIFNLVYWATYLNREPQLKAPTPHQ
T2 sequence (P18507 whole entry): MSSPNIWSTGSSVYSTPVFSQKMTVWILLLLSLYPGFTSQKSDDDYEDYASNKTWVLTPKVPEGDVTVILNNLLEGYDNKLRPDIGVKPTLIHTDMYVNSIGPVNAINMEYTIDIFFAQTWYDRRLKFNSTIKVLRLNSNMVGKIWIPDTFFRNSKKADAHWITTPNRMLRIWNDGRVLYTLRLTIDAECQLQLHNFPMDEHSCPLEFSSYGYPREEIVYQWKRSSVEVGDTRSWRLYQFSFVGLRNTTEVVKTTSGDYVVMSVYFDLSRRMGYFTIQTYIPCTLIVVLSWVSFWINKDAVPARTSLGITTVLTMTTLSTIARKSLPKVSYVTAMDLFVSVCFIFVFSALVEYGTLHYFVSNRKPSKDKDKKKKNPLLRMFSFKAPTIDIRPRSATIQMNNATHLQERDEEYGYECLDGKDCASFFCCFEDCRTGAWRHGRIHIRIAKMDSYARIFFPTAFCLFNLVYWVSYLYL
T2 sequence (P28472 whole entry): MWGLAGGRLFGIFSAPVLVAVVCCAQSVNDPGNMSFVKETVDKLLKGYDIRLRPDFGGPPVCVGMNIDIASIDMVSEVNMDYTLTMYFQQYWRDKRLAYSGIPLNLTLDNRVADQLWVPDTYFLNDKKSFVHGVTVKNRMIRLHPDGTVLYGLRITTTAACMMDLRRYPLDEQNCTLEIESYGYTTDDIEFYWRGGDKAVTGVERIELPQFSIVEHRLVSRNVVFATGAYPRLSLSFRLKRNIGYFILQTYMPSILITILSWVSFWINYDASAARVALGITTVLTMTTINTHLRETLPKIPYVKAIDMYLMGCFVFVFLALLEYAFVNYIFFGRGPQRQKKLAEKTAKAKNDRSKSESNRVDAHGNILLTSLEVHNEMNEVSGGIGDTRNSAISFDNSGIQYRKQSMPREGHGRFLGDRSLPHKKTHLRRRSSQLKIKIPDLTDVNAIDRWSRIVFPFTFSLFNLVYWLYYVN
Procedure, shortened: (§2)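 Human recombinant GABAA receptors (α1 or α3 with β3γ2) stably expressed in L(tk⁻) cells; affinity measured as displacement of [³H]Ro15-1788. Values are mean±SD of 2–10 separate determinations.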

[3] = molecular target: T3, Gamma-aminobutyric acid receptor subunit alpha-1 (Homo sapiens) (UniProt P14867); assay: Efficacy at gamma-aminobutyric acid A receptor, alpha 1-ion channel relative to chlorodiazepoxide.; procedure, shortened: as §1
T3 sequence (whole entry): T2 sequence (P14867 whole entry)

[4] = molecular target: T4, GABA-A receptor; alpha-3/beta-3/gamma-2 (Homo sapiens, UniProt P18507+P28472+P34903); assay: Binding affinity at human recombinant gamma-aminobutyric-acid A receptor alpha-3-beta-3-gamma-2 expressed in L(tk) cells by [3H]Ro-151788 displacement.; assay type: cell-based; procedure, shortened: as §2
T4 sequence (P18507 whole entry): T2 sequence (P18507 whole entry)
T4 sequence (P28472 whole entry): T2 sequence (P28472 whole entry)
T4 sequence (P34903 whole entry): T1 sequence (whole entry)

[5] = Oral bioavailability in rat; assay type: ADME, organism-based; details: in vivo
[6] = molecular target: Gamma-aminobutyric acid receptor subunit alpha-4 (Homo sapiens, UniProt P48169); assay: Displacement of [3H]Ro-151788 from human GABA-A receptor alpha4 subunit expressed in L(tk) cells; assay type: cell-based
Gamma-aminobutyric acid receptor subunit alpha-4, sequence (P48169 whole entry): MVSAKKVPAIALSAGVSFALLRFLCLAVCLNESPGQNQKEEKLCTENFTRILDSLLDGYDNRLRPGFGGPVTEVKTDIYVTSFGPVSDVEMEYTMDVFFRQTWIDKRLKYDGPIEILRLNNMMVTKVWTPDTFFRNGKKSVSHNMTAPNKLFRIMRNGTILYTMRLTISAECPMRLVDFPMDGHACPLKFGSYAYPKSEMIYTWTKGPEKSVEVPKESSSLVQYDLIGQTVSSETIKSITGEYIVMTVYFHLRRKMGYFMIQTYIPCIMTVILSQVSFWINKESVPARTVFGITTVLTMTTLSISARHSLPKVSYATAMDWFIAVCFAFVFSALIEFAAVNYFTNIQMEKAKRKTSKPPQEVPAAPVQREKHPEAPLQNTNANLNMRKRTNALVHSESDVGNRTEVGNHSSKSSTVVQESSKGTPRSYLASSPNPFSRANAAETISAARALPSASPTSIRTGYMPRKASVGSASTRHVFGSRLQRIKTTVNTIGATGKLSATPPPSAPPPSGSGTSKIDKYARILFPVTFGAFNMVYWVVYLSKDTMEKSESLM

[7] = Oral bioavailability in dog; assay type: ADME, organism-based, Canis lupus familiaris; details: in vivo
[8] = molecular target: T5, Gamma-aminobutyric acid receptor subunit alpha-5 (Homo sapiens, UniProt P31644); assay: Displacement of [3H]-Ro-15-1788 from human GABA-A receptor alpha5 subunit expressed in L(tk) cells; assay type: cell-based
T5 sequence (P31644 whole entry): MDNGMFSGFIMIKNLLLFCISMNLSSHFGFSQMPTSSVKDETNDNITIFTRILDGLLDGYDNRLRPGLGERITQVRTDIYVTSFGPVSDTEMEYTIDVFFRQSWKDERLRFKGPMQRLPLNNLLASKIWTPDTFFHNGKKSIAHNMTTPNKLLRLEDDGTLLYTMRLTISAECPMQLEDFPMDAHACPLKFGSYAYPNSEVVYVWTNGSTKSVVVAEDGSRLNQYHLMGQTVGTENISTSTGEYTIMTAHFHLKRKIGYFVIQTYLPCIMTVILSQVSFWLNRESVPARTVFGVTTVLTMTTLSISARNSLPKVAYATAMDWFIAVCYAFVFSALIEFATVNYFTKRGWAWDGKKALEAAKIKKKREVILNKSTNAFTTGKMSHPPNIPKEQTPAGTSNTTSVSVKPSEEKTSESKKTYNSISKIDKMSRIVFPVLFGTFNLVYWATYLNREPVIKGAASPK

[9] = molecular target: Gamma-aminobutyric acid receptor subunit alpha-6 (Homo sapiens, UniProt Q16445); assay: Displacement of [3H]Ro-151788 from human GABA-A receptor alpha6 subunit expressed in L(tk) cells; assay type: cell-based
Gamma-aminobutyric acid receptor subunit alpha-6, sequence (Q16445 whole entry): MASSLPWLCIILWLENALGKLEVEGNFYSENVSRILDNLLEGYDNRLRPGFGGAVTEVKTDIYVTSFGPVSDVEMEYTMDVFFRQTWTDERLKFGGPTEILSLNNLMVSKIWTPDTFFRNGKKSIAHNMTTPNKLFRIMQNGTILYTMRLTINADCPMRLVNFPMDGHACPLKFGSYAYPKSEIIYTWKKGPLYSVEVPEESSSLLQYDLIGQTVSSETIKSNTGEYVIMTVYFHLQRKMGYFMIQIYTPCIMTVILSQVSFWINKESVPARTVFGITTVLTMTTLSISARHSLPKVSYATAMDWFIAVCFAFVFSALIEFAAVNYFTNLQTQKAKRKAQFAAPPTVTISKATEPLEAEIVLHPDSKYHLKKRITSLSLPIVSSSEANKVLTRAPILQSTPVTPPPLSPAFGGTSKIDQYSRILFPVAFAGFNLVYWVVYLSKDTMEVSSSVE

[10] = molecular target: T2, GABA-A receptor; alpha-1/beta-3/gamma-2; assay: Displacement of [3H]Ro-151788 from human GABA-A receptor alpha-1-beta-3-gamma-2 subunits expressed in L(tk) cells; assay type: cell-based; procedure, shortened: as §2
[11] = molecular target: T6, Gamma-aminobutyric acid receptor subunit alpha-2 (Homo sapiens, UniProt P47869); assay: Displacement of [3H]Ro-151788 from human GABA-A receptor alpha2 subunit expressed in L(tk) cells; assay type: cell-based
T6 sequence (P47869 whole entry): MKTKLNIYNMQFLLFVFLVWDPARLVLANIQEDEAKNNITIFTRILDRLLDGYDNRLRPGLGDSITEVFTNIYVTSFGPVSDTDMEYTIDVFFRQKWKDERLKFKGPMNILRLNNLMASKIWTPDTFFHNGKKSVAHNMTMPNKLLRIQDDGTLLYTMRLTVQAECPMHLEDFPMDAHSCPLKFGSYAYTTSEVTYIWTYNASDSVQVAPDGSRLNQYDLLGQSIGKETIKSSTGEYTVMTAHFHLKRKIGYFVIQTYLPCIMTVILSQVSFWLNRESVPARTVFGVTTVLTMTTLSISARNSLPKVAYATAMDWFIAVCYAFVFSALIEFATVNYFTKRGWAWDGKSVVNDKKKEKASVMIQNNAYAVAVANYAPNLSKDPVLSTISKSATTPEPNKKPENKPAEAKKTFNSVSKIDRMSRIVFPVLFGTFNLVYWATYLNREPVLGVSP

SMILES | Efficacy [1] | Ki [2] [nM] | Efficacy [3] | Ki [4] [nM] | bioavailability [5] [%] | Ki [6] [nM] | bioavailability [7] [%] | Ki [8] [nM] | Ki [9] [nM] | Ki [10] [nM] | Ki [11] [nM]
Cc1csc(-c2cc(-c3cncnc3)c3n(c2=O)CCCc2ccncc2-3)n1 | 0.16 | 21.1 | -0.03 | 9 |  |  |  |  |  |  | 
Cc1csc(-c2cc(-c3ccncc3)c3n(c2=O)CCCc2ccncc2-3)n1 | 0.45 | 1.3 | 0 | 0.5 | 28 | 27.9 | 20 | > 33.3 | 65.9 |  | 
Cc1csc(-c2cc(-c3ccc4ccccc4c3)c3n(c2=O)CCCc2ccncc2-3)n1 |  | > 33 |  | > 33 |  |  |  |  |  |  | 
Cc1csc(-c2cc(-c3ccoc3)c3n(c2=O)CCCc2ccncc2-3)n1 | 0.05 | 3.9 | 0.04 | 4.4 |  |  |  |  |  |  | 
Cc1csc(-c2cc(-c3ccn(C)n3)c3n(c2=O)CCCc2ccncc2-3)n1 | 0.47 | 10 | 0.29 | 20 |  |  |  |  |  |  | 
Cc1csc(-c2cc(-c3ccc[nH]3)c3n(c2=O)CCCc2ccncc2-3)n1 | 0.41 | 7.8 | -0.21 | 4.2 |  |  |  |  |  |  | 
Cc1csc(-c2cc(-c3ccc(C(C)(C)C)cc3)c3n(c2=O)CCCc2ccncc2-3)n1 |  | > 33 |  | > 33 |  |  |  |  |  |  | 
Cc1csc(-c2cc(-c3ccnnc3)c3n(c2=O)CCCc2ccncc2-3)n1 | 0.2 | 8.3 | -0.41 | 5 |  |  |  |  |  |  | 
Cc1csc(-c2cc(-c3nccn3C)c3n(c2=O)CCCc2ccncc2-3)n1 | -0.01 |  | -0.33 | 16.8 |  |  |  |  |  | 14.3 | 
Cc1csc(-c2cc(-c3cccn3C)c3n(c2=O)CCCc2ccncc2-3)n1 | 0.46 | 4 | 0 | 3 |  |  |  |  |  |  | 
Cc1csc(-c2cc(-c3ccccc3C)c3n(c2=O)CCCc2ccncc2-3)n1 | 0.36 | 1.5 | 0.08 | 1.2 |  |  |  |  |  |  | 
Cc1csc(-c2cc(-c3c(C)noc3C)c3n(c2=O)CCCc2ccncc2-3)n1 | 0.41 | 4.6 | -0.11 | 3.1 |  |  |  |  |  |  | 
Cc1csc(-c2cc(-c3ccc(Cl)cc3)c3n(c2=O)CCCc2ccncc2-3)n1 | 0.26 |  | 0.17 | 0.4 |  |  |  |  |  | 0.2 | 
Cc1csc(-c2cc(-c3ccccc3F)c3n(c2=O)CCCc2ccncc2-3)n1 | 0.48 | 5 | 0.56 | 3 |  |  |  |  |  |  | 
Cc1csc(-c2cc(-c3ccc(C#N)cc3)c3n(c2=O)CCCc2ccncc2-3)n1 | 0.39 | 5.4 | -0.04 | 3.1 |  |  |  |  |  |  | 
Cc1csc(-c2cc(-c3cccnn3)c3n(c2=O)CCCc2ccncc2-3)n1 | -0.44 | 26.1 | -0.33 | 17.3 |  |  |  |  |  |  | 
Cc1csc(-c2cc(-c3ccncn3)c3n(c2=O)CCCc2ccncc2-3)n1 | 0.32 | 12.2 | 0.03 | 8.5 |  |  |  |  |  |  | 
Cc1csc(-c2cc(-c3ccccc3)c3n(c2=O)CCCc2ccncc2-3)n1 | 0.32 | 0.7 | 0.1 | 0.4 |  |  |  |  |  |  | 0.3
Cc1csc(-c2cc(-c3cccnc3)c3n(c2=O)CCCc2ccncc2-3)n1 | -0.02 | 5.3 | -0.16 | 2.4 |  |  |  |  |  |  | 
